Experimental data published in ChEMBL document CHEMBL3612027, “Substrate-guided optimization of the syringolins yields potent proteasome inhibitors with activity against leukemia cell lines” (Bioorg Med Chem, 2015).

How the values were obtained:
HT-29 = test: Cytotoxicity against human HT-29 cells assessed as cell growth at 10 uM after 48 hrs relative to control; format: functional; conditions: HT-29, 48 h, read-out: Activity
In short: (§1)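 Run at the National Cancer Institute as a single-dose screen across its 60-cell-line cancer panel. Compound was tested at 10 micromolar, and growth was expressed as a percentage of negative-control cultures.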

ACHN = test: Cytotoxicity against human ACHN cells assessed as cell growth at 10 uM after 48 hrs relative to control; format: functional; conditions: read-out: Activity; in short: as §1
SF-295 = test: Cytotoxicity against human SF295 cells assessed as cell growth at 10 uM after 48 hrs relative to control; format: functional; conditions: SF-295, 48 h, read-out: Activity; in short: as §1
SF-539 = test: Cytotoxicity against human SF539 cells assessed as cell growth at 10 uM after 48 hrs relative to control; format: functional; conditions: SF-539, 48 h, read-out: Activity; in short: as §1
K562 = test: Cytotoxicity against human K562 cells assessed as cell growth at 10 uM after 48 hrs relative to control; format: functional; conditions: K562, 48 h, read-out: Activity; in short: as §1
LOX IMVI = test: Cytotoxicity against human LOXIMVI cells assessed as cell growth at 10 uM after 48 hrs relative to control; format: functional; conditions: read-out: Activity; in short: as §1
DU-145 = test: Cytotoxicity against human DU145 cells assessed as cell growth at 10 uM after 48 hrs relative to control; format: functional; conditions: DU-145, 48 h, read-out: Activity; in short: as §1
SNB-75 = test: Cytotoxicity against human SNB75 cells assessed as cell growth at 10 uM after 48 hrs relative to control; format: functional; conditions: SNB-75, 48 h, read-out: Activity
In short: (§2)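 Submitted to the National Cancer Institute for a single-dose screen at 10 micromolar against 60 cancer cell lines. Growth is expressed relative to negative-control cultures.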

MOLT-4 = test: Cytotoxicity against human MOLT4 cells assessed as cell growth at 10 uM after 48 hrs relative to control; format: functional; conditions: MOLT-4, 48 h, read-out: Activity; in short: as §1
NCI-H226 = test: Cytotoxicity against human NCI-H226 cells assessed as cell growth at 10 uM after 48 hrs relative to control; format: functional; conditions: NCI-H226, 48 h, read-out: Activity; in short: as §1
COLO 205 = test: Cytotoxicity against human COLO205 cells assessed as cell growth at 10 uM after 48 hrs relative to control; format: functional; conditions: COLO 205, 48 h, read-out: Activity; in short: as §1
HOP-92 = test: Cytotoxicity against human HOP92 cells assessed as cell growth at 10 uM after 48 hrs relative to control; format: functional; conditions: HOP-92, 48 h, read-out: Activity; in short: as §1
MDA-MB-435 = test: Cytotoxicity against human MDA-MB-435 cells assessed as cell growth at 10 uM after 48 hrs relative to control; format: functional; conditions: MDA-MB-435, 48 h, read-out: Activity; in short: as §1
SN12C = test: Cytotoxicity against human SN12C cells assessed as cell growth at 10 uM after 48 hrs relative to control; format: functional; conditions: read-out: Activity; in short: as §2
SNB-19 = test: Cytotoxicity against human SNB19 cells assessed as cell growth at 10 uM after 48 hrs relative to control; format: functional; conditions: SNB-19, 48 h, read-out: Activity; in short: as §2
CCRF-CEM = test: Cytotoxicity against human CCRF-CEM cells assessed as cell growth at 10 uM after 48 hrs relative to control; format: functional; conditions: read-out: Activity; in short: as §1
SF-268 = test: Cytotoxicity against human SF268 cells assessed as cell growth at 10 uM after 48 hrs relative to control; format: functional; conditions: SF-268, 48 h, read-out: Activity; in short: as §1
OVCAR-8 = test: Cytotoxicity against human OVCAR8 cells assessed as cell growth at 10 uM after 48 hrs relative to control; format: functional; conditions: OVCAR-8, 48 h, read-out: Activity; in short: as §1
IGROV-1 = test: Cytotoxicity against human IGROV1 cells assessed as cell growth at 10 uM after 48 hrs relative to control; format: functional; conditions: IGROV-1, 48 h, read-out: Activity; in short: as §1
SR = test: Cytotoxicity against human SR cells assessed as cell growth at 10 uM after 48 hrs relative to control; format: functional; conditions: read-out: Activity; in short: as §2
SK-MEL-2 = test: Cytotoxicity against human SK-MEL-2 cells assessed as cell growth at 10 uM after 48 hrs relative to control; format: functional; conditions: SK-MEL-2, 48 h, read-out: Activity; in short: as §1
HCT-15 = test: Cytotoxicity against human HCT15 cells assessed as cell growth at 10 uM after 48 hrs relative to control; format: functional; conditions: HCT-15, 48 h, read-out: Activity; in short: as §1
NCI/ADR-RES = test: Cytotoxicity against human NCI/ADR-RES cells assessed as cell growth at 10 uM after 48 hrs relative to control; format: functional; conditions: read-out: Activity; in short: as §1
MDA-MB-231 = test: Cytotoxicity against human MDA-MB-231 cells assessed as cell growth at 10 uM after 48 hrs relative to control; format: functional; conditions: MDA-MB-231, 48 h, read-out: Activity; in short: as §1
U-251 = test: Cytotoxicity against human U251 cells assessed as cell growth at 10 uM after 48 hrs relative to control; format: functional; conditions: U-251, 48 h, read-out: Activity; in short: as §2
OVCAR-4 = test: Cytotoxicity against human OVCAR4 cells assessed as cell growth at 10 uM after 48 hrs relative to control; format: functional; conditions: OVCAR-4, 48 h, read-out: Activity; in short: as §1
NCI-H322M = test: Cytotoxicity against human NCI-H322M cells assessed as cell growth at 10 uM after 48 hrs relative to control; format: functional; conditions: read-out: Activity; in short: as §1
NCI-H23 = test: Cytotoxicity against human NCI-H23 cells assessed as cell growth at 10 uM after 48 hrs relative to control; format: functional; conditions: NCI-H23, 48 h, read-out: Activity; in short: as §1
UACC-62 = test: Cytotoxicity against human UACC62 cells assessed as cell growth at 10 uM after 48 hrs relative to control; format: functional; conditions: UACC-62, 48 h, read-out: Activity; in short: as §2
MDA-MB-468 = test: Cytotoxicity against human MDA-MB-468 cells assessed as cell growth at 10 uM after 48 hrs relative to control; format: functional; conditions: MDA-MB-468, 48 h, read-out: Activity; in short: as §1
[1] = molecular target: T1, Proteasome Macropain subunit MB1 (Homo sapiens) (UniProt P28074)
T1 sequence (whole entry): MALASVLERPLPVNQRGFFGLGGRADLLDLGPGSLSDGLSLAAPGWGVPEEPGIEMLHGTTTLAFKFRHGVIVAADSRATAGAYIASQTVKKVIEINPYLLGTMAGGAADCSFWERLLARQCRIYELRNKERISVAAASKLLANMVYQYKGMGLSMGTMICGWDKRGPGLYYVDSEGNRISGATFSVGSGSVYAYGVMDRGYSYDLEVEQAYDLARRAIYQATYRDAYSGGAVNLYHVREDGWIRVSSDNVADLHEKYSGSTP

SMILES	growth at 10 µM (HT-29)	growth at 10 µM (ACHN)	growth at 10 µM (SF-295)	growth at 10 µM (SF-539)	growth at 10 µM (K562)	growth at 10 µM (LOX IMVI)	growth at 10 µM (DU-145)	growth at 10 µM (SNB-75)	growth at 10 µM (MOLT-4)	growth at 10 µM (NCI-H226)	growth at 10 µM (COLO 205)	growth at 10 µM (HOP-92)	growth at 10 µM (MDA-MB-435)	growth at 10 µM (SN12C)	growth at 10 µM (SNB-19)	growth at 10 µM (CCRF-CEM)	growth at 10 µM (SF-268)	growth at 10 µM (OVCAR-8)	growth at 10 µM (IGROV-1)	growth at 10 µM (SR)	also measured
COC(=O)[C@@H](NC(=O)N[C@H](C(=O)N[C@H]1CCCCNC(=O)/C=C/[C@H](Cc2c[nH]c3ccccc23)NC1=O)C(C)C)C(C)C	3.42%	90.8%	85.4%	-14.4%	52%	25.1%	52%	-34%	8.54%	15.1%	58.9%	18%	-81.5%	2.96%	41.7%	15.8%	9.42%	97.1%	24.7%	9.87%	growth at 10 µM (SK-MEL-2): 17.4%; growth at 10 µM (HCT-15): 109%; growth at 10 µM (NCI/ADR-RES): 98.4%; growth at 10 µM (MDA-MB-231): 39%; growth at 10 µM (U-251): 27.4%; growth at 10 µM (OVCAR-4): 2.98%; growth at 10 µM (NCI-H322M): 76.2%; growth at 10 µM (NCI-H23): 38.2%; growth at 10 µM (UACC-62): 60.7%
COC(=O)[C@@H](NC(=O)N[C@@H](Cc1ccccc1)C(=O)N[C@H]1CCCCNC(=O)/C=C/[C@H](Cc2c[nH]c3ccccc23)NC1=O)C(C)C	29.7%	101%	99.7%	17.5%	82.1%	64.7%	95.1%	33%	13.9%	65.7%	94%	91.3%	1.21%	80.1%	51.2%	58.2%	78.8%	98.9%	61.4%	21.9%	growth at 10 µM (SK-MEL-2): 22.3%; growth at 10 µM (HCT-15): 110%; growth at 10 µM (NCI/ADR-RES): 99.1%; growth at 10 µM (MDA-MB-231): 79.1%; growth at 10 µM (U-251): 63.9%; growth at 10 µM (OVCAR-4): 102%; growth at 10 µM (NCI-H322M): 99.4%; growth at 10 µM (NCI-H23): 78.1%; growth at 10 µM (MDA-MB-468): 18%; growth at 10 µM (UACC-62): 79.3%
COC(=O)[C@@H](NC(=O)N[C@H](C(=O)N[C@H]1CCCCNC(=O)/C=C/[C@H](C(C)C)NC1=O)C(C)C)C(C)C	11.7%	96.4%	58.9%	-19.4%	40.5%	-24.1%	42%	-34.6%	10.2%	-24%	51.7%	-8.79%	-55.5%	15.8%	34%	15.1%	-20.1%	86.4%	33.4%	7.05%	growth at 10 µM (SK-MEL-2): 1.6%; growth at 10 µM (HCT-15): 98.2%; growth at 10 µM (NCI/ADR-RES): 100%; growth at 10 µM (MDA-MB-231): 24.4%; growth at 10 µM (U-251): 8.29%; growth at 10 µM (OVCAR-4): 6.22%; growth at 10 µM (NCI-H322M): 77%; growth at 10 µM (NCI-H23): 34.2%; growth at 10 µM (MDA-MB-468): -0.21%; growth at 10 µM (UACC-62): 13.3%
COC(=O)[C@@H](NC(=O)N[C@@H](Cc1ccccc1)C(=O)N[C@H]1CCCCNC(=O)/C=C/[C@H](C(C)C)NC1=O)C(C)C	31.1%	102%	101%	5.04%	47.2%	15.2%	53.1%	-27.8%	49.2%	54.7%	78.5%	18.9%	-59.9%	75.6%	48.8%	55.1%	30%	92.3%	45.1%	8.54%	growth at 10 µM (SK-MEL-2): 12.7%; growth at 10 µM (HCT-15): 94.2%; growth at 10 µM (NCI/ADR-RES): 105%; growth at 10 µM (MDA-MB-231): 60.8%; growth at 10 µM (U-251): 17.4%; growth at 10 µM (OVCAR-4): 56.6%; growth at 10 µM (NCI-H322M): 94.2%; growth at 10 µM (NCI-H23): 44.1%; growth at 10 µM (MDA-MB-468): 31.2%; growth at 10 µM (UACC-62): 29%
COC(=O)[C@@H](NC(=O)N[C@@H](Cc1ccccc1)C(=O)N[C@H]1CCCCNC(=O)/C=C/[C@H](Cc2ccccc2)NC1=O)C(C)C	14.5%	91.4%	51.3%	-22.2%	34.7%	-4.92%	46.1%	-40.2%	-0.13%	-44.2%	44.6%	15.7%	-69.1%	29.5%	39.8%	9.59%	10.1%	82%	30.6%	1.45%	Kin [1]: 0.000623 s⁻¹; growth at 10 µM (SK-MEL-2): 0.98%; growth at 10 µM (HCT-15): 101%; growth at 10 µM (NCI/ADR-RES): 98.8%; growth at 10 µM (MDA-MB-231): 23.2%; growth at 10 µM (U-251): 17.8%; growth at 10 µM (OVCAR-4): 53.3%; growth at 10 µM (NCI-H322M): 98.1%; growth at 10 µM (NCI-H23): 44.8%; growth at 10 µM (MDA-MB-468): 0.26%; growth at 10 µM (UACC-62): 9.78%
